Assay results from ChEMBL document CHEMBL1687765, “NagZ inactivation prevents and reverts beta-lactam resistance, driven by AmpD and PBP 4 mutations, in Pseudomonas aeruginosa” (2010).
Values after ≈ are worked out from the molar mass of the structure shown.

Key:
Format in all cases: functional
Pseudomonas aeruginosa [1] = assay: Antimicrobial activity against dacB::lox and nagZ::lox gene-deficient Pseudomonas aeruginosa PAO1 by Etest method in presence of beta-lactamase inhibitor Tazobactam
In short: (§1)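 MICs on Mueller-Hinton agar by Etest strips (piperacillin-tazobactam among the agents tested), per manufacturer's instructions.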

Pseudomonas aeruginosa [2] = assay: Antimicrobial activity against Pseudomonas aeruginosa PAO1 by broth microdilution method
In short: (§2)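 Broth microdilution MICs of ceftazidime, aztreonam and piperacillin in 100 μl cation-adjusted Mueller-Hinton broth, with or without NagZ inhibitor PUGNAc at 0.5 mM or 5 mM; measurements in triplicate.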

Pseudomonas aeruginosa [3] = assay: Antimicrobial activity against ampD::lox gene-deficient Pseudomonas aeruginosa PAO1 harboring dacB gene by broth microdilution method in presence of 0.5 mM NagZ inhibitor PUGNAc
In short: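 MICs of ceftazidime, aztreonam and piperacillin determined by broth microdilution in cation-adjusted Mueller-Hinton broth, with 0.5 mM of the N-acetyl-β-glucosaminidase (NagZ) inhibitor PUGNAc added alongside the β-lactam and untreated controls run in parallel; all measurements performed in triplicate.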

Pseudomonas aeruginosa [4] = assay: Antimicrobial activity against dacB::lox gene-deficient Pseudomonas aeruginosa PAO1 by broth microdilution method in presence of 5 mM NagZ inhibitor PUGNAc; in short: as §2
Pseudomonas aeruginosa [5] = assay: Antimicrobial activity against ampD::lox gene-deficient Pseudomonas aeruginosa PAO1 harboring dacB gene by broth microdilution method; in short: as §2
Pseudomonas aeruginosa [6] = assay: Antimicrobial activity against dacB::lox gene-deficient Pseudomonas aeruginosa PAO1 by Etest method in presence of beta-lactamase inhibitor Tazobactam
In short: (§3)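 MICs read from Etest strips on Mueller-Hinton agar per manufacturer's instructions; agents ceftazidime, cefepime, aztreonam, piperacillin, piperacillin-tazobactam, imipenem and meropenem.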

Pseudomonas aeruginosa [7] = assay: Antimicrobial activity against Pseudomonas aeruginosa PAO1 by broth microdilution method in presence of 5 mM NagZ inhibitor PUGNAc; in short: as §2
Pseudomonas aeruginosa [8] = assay: Antimicrobial activity against Pseudomonas aeruginosa PAO1 by broth microdilution method in presence of 0.5 mM NagZ inhibitor PUGNAc; in short: as §2
Pseudomonas aeruginosa [9] = assay: Antimicrobial activity against dacB::lox gene-deficient Pseudomonas aeruginosa PAO1 by broth microdilution method; in short: as §2
Pseudomonas aeruginosa [10] = assay: Antimicrobial activity against dacB::lox gene-deficient Pseudomonas aeruginosa PAO1 by broth microdilution method in presence of 0.5 mM NagZ inhibitor PUGNAc; in short: as §2
Pseudomonas aeruginosa [11] = assay: Antimicrobial activity against ampC::lox gene-deficient Pseudomonas aeruginosa PAO1 by Etest method in presence of beta-lactamase inhibitor Tazobactam; in short: as §3
Pseudomonas aeruginosa [12] = assay: Antimicrobial activity against ampD::lox and nagZ::lox gene-deficient Pseudomonas aeruginosa PAO1 harboring dacB gene by Etest method in presence of beta-lactamase inhibitor Tazobactam; in short: as §3
Pseudomonas aeruginosa [13] = assay: Antimicrobial activity against ampD::lox gene-deficient Pseudomonas aeruginosa PAO1 by broth microdilution method in presence of 5 mM NagZ inhibitor PUGNAc; in short: as §2
Pseudomonas aeruginosa [14] = assay: Antimicrobial activity against ampD::lox gene-deficient Pseudomonas aeruginosa PAO1 by broth microdilution method; in short: as §2
Pseudomonas aeruginosa [15] = assay: Antimicrobial activity against ampD::lox and nagZ::lox gene-deficient Pseudomonas aeruginosa PAO1 by Etest method in presence of beta-lactamase inhibitor Tazobactam; in short: as §1
Pseudomonas aeruginosa [16] = assay: Antimicrobial activity against ampD::lox, ampDh2::lox and ampDh3::lox gene-deficient Pseudomonas aeruginosa PAO1 by Etest method in presence of beta-lactamase inhibitor Tazobactam
In short: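 Etest strips on Mueller-Hinton agar, read per manufacturer's recommendations; P. aeruginosa PAO1 triple mutant deficient in ampD, ampDh2 and ampDh3 (lox deletions). Agents tested by Etest: ceftazidime, cefepime, aztreonam, piperacillin, piperacillin-tazobactam, imipenem, meropenem.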

Pseudomonas aeruginosa [17] = assay: Antimicrobial activity against ampR::lox gene-deficient Pseudomonas aeruginosa PAO1 by Etest method in presence of beta-lactamase inhibitor Tazobactam; in short: as §3
Pseudomonas aeruginosa [18] = assay: Antimicrobial activity against ampD::lox gene-deficient Pseudomonas aeruginosa PAO1 harboring dacB gene by broth microdilution method in presence of 5 mM NagZ inhibitor PUGNAc; in short: as §2
Pseudomonas aeruginosa [19] = assay: Antimicrobial activity against ampD::lox, ampDh2::lox,ampDh3::lox and nagZ::lox gene-deficient Pseudomonas aeruginosa PAO1 by Etest method in presence of beta-lactamase inhibitor Tazobactam; in short: as §1
Pseudomonas aeruginosa [20] = assay: Antimicrobial activity against Pseudomonas aeruginosa PAO1 by Etest method in presence of beta-lactamase inhibitor Tazobactam; in short: as §3
Pseudomonas aeruginosa [21] = assay: Antimicrobial activity against nagZ::lox gene-deficient Pseudomonas aeruginosa PAO1 by Etest method in presence of beta-lactamase inhibitor Tazobactam; in short: as §3
Pseudomonas aeruginosa [22] = assay: Antimicrobial activity against ampD::lox gene-deficient Pseudomonas aeruginosa PAO1 by Etest method in presence of beta-lactamase inhibitor Tazobactam; in short: as §3
Pseudomonas aeruginosa [23] = assay: Antimicrobial activity against ampD::lox gene-deficient Pseudomonas aeruginosa PAO1 by broth microdilution method in presence of 0.5 mM NagZ inhibitor PUGNAc; in short: as §2
Pseudomonas aeruginosa [24] = assay: Induction of creD mRNA in ampD::lox, ampDh2::lox and ampDh3::lox gene-deficient Pseudomonas aeruginosa PAO1 at 50 ug/ml by RT-PCR relative to wild type Pseudomonas aeruginosa PAO1 (reference value: 1.3 +/- 0.3 no unit)
Pseudomonas aeruginosa [25] = assay: Induction of ampC mRNA in ampD::lox and nagZ::lox gene-deficient Pseudomonas aeruginosa PAO1 at 50 ug/ml by RT-PCR relative to wild type Pseudomonas aeruginosa PAO1 (reference value: 40 +/- 17 no unit) harboring dacB gene
Pseudomonas aeruginosa [26] = assay: Induction of ampC mRNA in Pseudomonas aeruginosa PAO1 at 50 ug/ml by RT-PCR relative to wild type Pseudomonas aeruginosa PAO1 (reference value: 1 no unit)
Pseudomonas aeruginosa [27] = assay: Induction of ampC mRNA in nagZ::lox gene-deficient Pseudomonas aeruginosa PAO1 at 50 ug/ml by RT-PCR relative to wild type Pseudomonas aeruginosa PAO1 (reference value: -2.1 +/- 1.5 no unit)
Pseudomonas aeruginosa [28] = assay: Induction of ampC mRNA in ampD::lox gene-deficient Pseudomonas aeruginosa PAO1 at 50 ug/ml by RT-PCR relative to wild type Pseudomonas aeruginosa PAO1 (reference value: 47 +/-9.5 no unit)
Pseudomonas aeruginosa [29] = assay: Induction of creD mRNA in Pseudomonas aeruginosa PAO1 at 50 ug/ml by RT-PCR relative to wild type Pseudomonas aeruginosa PAO1 (reference value: 1 no unit)
Pseudomonas aeruginosa [30] = assay: Induction of creD mRNA in dacB::lox gene-deficient Pseudomonas aeruginosa PAO1 at 50 ug/ml by RT-PCR relative to wild type Pseudomonas aeruginosa PAO1 (reference value: 83 +/- 7 no unit)
Pseudomonas aeruginosa [31] = assay: Induction of ampC mRNA in ampR::lox gene-deficient Pseudomonas aeruginosa PAO1 at 50 ug/ml by RT-PCR relative to wild type Pseudomonas aeruginosa PAO1 (reference value: 3.8 +/- 0.4 no unit)
Pseudomonas aeruginosa [32] = assay: Induction of ampC mRNA in dacB::lox gene-deficient Pseudomonas aeruginosa PAO1 at 50 ug/ml by RT-PCR relative to wild type Pseudomonas aeruginosa PAO1 (reference value: 51 +/- 16 no unit)
Pseudomonas aeruginosa [33] = assay: Induction of ampC mRNA in ampD::lox gene-deficient Pseudomonas aeruginosa PAO1 at 50 ug/ml by RT-PCR relative to wild type Pseudomonas aeruginosa PAO1 (reference value: 1770 +/- 414 no unit) harboring dacB gene
Pseudomonas aeruginosa [34] = assay: Induction of creD mRNA in ampD::lox and nagZ::lox gene-deficient Pseudomonas aeruginosa PAO1 at 50 ug/ml by RT-PCR relative to wild type Pseudomonas aeruginosa PAO1 (reference value: 2.8 +/- 1.6 no unit)
Pseudomonas aeruginosa [35] = assay: Induction of creD mRNA in ampR::lox gene-deficient Pseudomonas aeruginosa PAO1 at 50 ug/ml by RT-PCR relative to wild type Pseudomonas aeruginosa PAO1 (reference value: 1.6 +/- 0.1 no unit)
Pseudomonas aeruginosa [36] = assay: Induction of ampC mRNA in ampD::lox, ampDh2::lox and ampDh3::lox gene-deficient Pseudomonas aeruginosa PAO1 at 50 ug/ml by RT-PCR relative to wild type Pseudomonas aeruginosa PAO1 (reference value: 1020 +/- 88 no unit)
Pseudomonas aeruginosa [37] = assay: Induction of creD mRNA in ampD::lox gene-deficient Pseudomonas aeruginosa PAO1 at 50 ug/ml by RT-PCR relative to wild type Pseudomonas aeruginosa PAO1 (reference value: 1.1 +/- 0.3 no unit)
Pseudomonas aeruginosa [38] = assay: Induction of ampC mRNA in dacB::lox and nagZ::lox gene-deficient Pseudomonas aeruginosa PAO1 at 50 ug/ml by RT-PCR relative to wild type Pseudomonas aeruginosa PAO1 (reference value: 3 +/- 1.9 no unit)
Pseudomonas aeruginosa [39] = assay: Induction of ampC mRNA in ampD::lox and nagZ::lox gene-deficient Pseudomonas aeruginosa PAO1 at 50 ug/ml by RT-PCR relative to wild type Pseudomonas aeruginosa PAO1 (reference value: 1 +/- 0.4 no unit)
Pseudomonas aeruginosa [40] = assay: Induction of creD mRNA in ampD::lox, ampDh2::lox,ampDh3::lox and nagZ::lox gene-deficient Pseudomonas aeruginosa PAO1 at 50 ug/ml by RT-PCR relative to wild type Pseudomonas aeruginosa PAO1 (reference value: -1.4 +/- 0.1 no unit)
Pseudomonas aeruginosa [41] = assay: Induction of ampC mRNA in ampD::lox, ampDh2::lox,ampDh3::lox and nagZ::lox gene-deficient Pseudomonas aeruginosa PAO1 at 50 ug/ml by RT-PCR relative to wild type Pseudomonas aeruginosa PAO1 (reference value: 57 +/- 31 no unit)
Pseudomonas aeruginosa [42] = assay: Induction of creD mRNA in nagZ::lox gene-deficient Pseudomonas aeruginosa PAO1 at 50 ug/ml by RT-PCR relative to wild type Pseudomonas aeruginosa PAO1 (reference value: 1.1 +/- 0.3 no unit)
Pseudomonas aeruginosa [43] = assay: Induction of creD mRNA in ampD::lox and nagZ::lox gene-deficient Pseudomonas aeruginosa PAO1 at 50 ug/ml by RT-PCR relative to wild type Pseudomonas aeruginosa PAO1 (reference value: 1.9 +/- 1.3 no unit) harboring dacB gene
Pseudomonas aeruginosa [44] = assay: Induction of creD mRNA in dacB::lox and nagZ::lox gene-deficient Pseudomonas aeruginosa PAO1 at 50 ug/ml by RT-PCR relative to wild type Pseudomonas aeruginosa PAO1 (reference value: 4 +/- 0.8 no unit)
Pseudomonas aeruginosa [45] = assay: Induction of creD mRNA in ampD::lox gene-deficient Pseudomonas aeruginosa PAO1 at 50 ug/ml by RT-PCR relative to wild type Pseudomonas aeruginosa PAO1 (reference value: 51 +/- 24 no unit) harboring dacB gene

## CCN1CCN(C(=O)N[C@@H](C(=O)N[C@@H]2C(=O)N3[C@@H]2SC(C)(C)[C@@H]3C(=O)O)c2ccccc2)C(=O)C1=O [PIPERACILLIN]
Pseudomonas aeruginosa [1]
  MIC: 3 µg/mL
Pseudomonas aeruginosa [2]
  MIC: 4 µg/mL (≈ 7.73 µM)
Pseudomonas aeruginosa [3]
  MIC: 256 µg/mL
Pseudomonas aeruginosa [4]
  MIC: 24 µg/mL
Pseudomonas aeruginosa [5]
  MIC: 384 µg/mL (≈ 742 µM)
Pseudomonas aeruginosa [6]
  MIC: 64 µg/mL
Pseudomonas aeruginosa [7]
  MIC: 4 µg/mL
Pseudomonas aeruginosa [8]
  MIC: 4 µg/mL
Pseudomonas aeruginosa [9]
  MIC: 64 µg/mL (≈ 124 µM)
Pseudomonas aeruginosa [10]
  MIC: 32 µg/mL
Pseudomonas aeruginosa [11]
  MIC: 2 µg/mL
Pseudomonas aeruginosa [12]
  MIC: 16 µg/mL
Pseudomonas aeruginosa [13]
  MIC: 24 µg/mL
Pseudomonas aeruginosa [14]
  MIC: 48 µg/mL (≈ 92.7 µM)
Pseudomonas aeruginosa [15]
  MIC: 3 µg/mL
Pseudomonas aeruginosa [16]
  MIC: > 256 µg/mL
Pseudomonas aeruginosa [17]
  MIC: 4 µg/mL
Pseudomonas aeruginosa [18]
  MIC: 256 µg/mL
Pseudomonas aeruginosa [19]
  MIC: 8 µg/mL
Pseudomonas aeruginosa [20]
  MIC: 2 µg/mL
Pseudomonas aeruginosa [21]
  MIC: 2 µg/mL
Pseudomonas aeruginosa [22]
  MIC: 32 µg/mL
Pseudomonas aeruginosa [23]
  MIC: 24 µg/mL

## CO[C@@]1(NC(=O)Cc2cccs2)C(=O)N2C(C(=O)O)=C(COC(N)=O)CS[C@@H]21 [CEFOXITIN]
Pseudomonas aeruginosa [24]
  fold change (FC): 1.6
Pseudomonas aeruginosa [25]
  fold change (FC): 906
Pseudomonas aeruginosa [26]
  fold change (FC): 78
Pseudomonas aeruginosa [27]
  fold change (FC): 469
Pseudomonas aeruginosa [28]
  fold change (FC): 134
Pseudomonas aeruginosa [29]
  fold change (FC): 24
Pseudomonas aeruginosa [30]
  fold change (FC): 120
Pseudomonas aeruginosa [31]
  fold change (FC): 3.3
Pseudomonas aeruginosa [32]
  fold change (FC): 232
Pseudomonas aeruginosa [33]
  fold change (FC): 1950
Pseudomonas aeruginosa [34]
  fold change (FC): 99
Pseudomonas aeruginosa [35]
  fold change (FC): 189
Pseudomonas aeruginosa [36]
  fold change (FC): 1105
Pseudomonas aeruginosa [37]
  fold change (FC): 2.7
Pseudomonas aeruginosa [38]
  fold change (FC): 661
Pseudomonas aeruginosa [39]
  fold change (FC): 483
Pseudomonas aeruginosa [40]
  fold change (FC): 1
Pseudomonas aeruginosa [41]
  fold change (FC): 905
Pseudomonas aeruginosa [42]
  fold change (FC): 54
Pseudomonas aeruginosa [43]
  fold change (FC): 418
Pseudomonas aeruginosa [44]
  fold change (FC): 95
Pseudomonas aeruginosa [45]
  fold change (FC): 81
